Laboratory results reported in paper PMC5557401 (Drug Design, Development and Therapy, 2017).

What was measured:
[1] = test system: A-549 cells; assay: Cell cycle effects and total cell number; format: cell-based, human; conditions: A-549, 24 and 48 h of incubation
How it was run: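 A-549 lung adenocarcinoma cells were exposed to a concentration range from under 100 nM to 50 μM for 24 and 48 h. Cells were immunofluorescently imaged for phosphorylated Rb and total DNA content per cell to assign cell-cycle phase and total cell number. IC50 was derived for the reduction in total cell number.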

[2] = In vitro metabolism with rat liver microsomes, LC-MS; format: in vitro ADME; conditions: incubation with rat liver microsomes, phase I

SMILES	Cell cycle effects [1]	Metabolic reaction (in vitro RLMs metabolites) [2]
COc1ccc(-c2nc(NN=C3C(=O)Nc4ccc(Br)cc43)c3ccccc3n2)cc1OC [Compound 7d, 5-Bromo-3-(2-(2-(3,4-dimethoxyphenyl)quinazolin-4-yl) hydrazono)indolin-2-one]	no effects on the tested parameters	demethylation
CCN(CC)CCNC(=O)c1c(C)[nH]c(/C=C2\C(=O)Nc3ccc(F)cc32)c1C [Sunitinib, reference compound]	reduction in the percentage of cells in G1, with corresponding increases in S or G2/M phases	–
